Laboratory results from ChEMBL document CHEMBL2385063, “Identification of 2-(2-(1-naphthoyl)-8-fluoro-3,4-dihydro-1H-pyrido[4,3-b]indol-5(2H)-yl)acetic acid (setipiprant/ACT-129968), a potent, selective, and orally bioavailable chemoattractant receptor-homologous molecule expressed on Th2 cells (CRTH2) antagonist” (J Med Chem, 2013).
Values after ≈ are worked out from the molar mass of the structure shown.

Key:
[1] = Intrinsic clearance in rat hepatocytes measured per 10^6 cells at 1 uM by LC/MS-MS analysis; format: ADME, cell-based, Hepatocyte; details: read-out: CLH
[2] = Intrinsic clearance in rat liver microsomes measured per mg of protein at 1 uM by LC/MS-MS analysis; format: ADME, Microsome; details: read-out: CLH
[3] = Elimination half life in human plasma at 1 mM by HR-LC-MS analysis; format: ADME, cell-free; details: read-out: beta t1/2
[4] = Intrinsic clearance in human liver microsomes measured per mg of protein at 1 uM by LC/MS-MS analysis; format: ADME, Microsome; details: read-out: CLH
Cytochrome P450 3A4 = Cytochrome P450 3A4 (Homo sapiens, UniProt P08684); test: Inhibition of CYP3A4 in human liver microsomes assessed as midazolam-1'-hydroxylation by LC-MS/MS analysis; format: ADME, Microsome
Chain of Cytochrome P450 3A4 (P08684 whole entry): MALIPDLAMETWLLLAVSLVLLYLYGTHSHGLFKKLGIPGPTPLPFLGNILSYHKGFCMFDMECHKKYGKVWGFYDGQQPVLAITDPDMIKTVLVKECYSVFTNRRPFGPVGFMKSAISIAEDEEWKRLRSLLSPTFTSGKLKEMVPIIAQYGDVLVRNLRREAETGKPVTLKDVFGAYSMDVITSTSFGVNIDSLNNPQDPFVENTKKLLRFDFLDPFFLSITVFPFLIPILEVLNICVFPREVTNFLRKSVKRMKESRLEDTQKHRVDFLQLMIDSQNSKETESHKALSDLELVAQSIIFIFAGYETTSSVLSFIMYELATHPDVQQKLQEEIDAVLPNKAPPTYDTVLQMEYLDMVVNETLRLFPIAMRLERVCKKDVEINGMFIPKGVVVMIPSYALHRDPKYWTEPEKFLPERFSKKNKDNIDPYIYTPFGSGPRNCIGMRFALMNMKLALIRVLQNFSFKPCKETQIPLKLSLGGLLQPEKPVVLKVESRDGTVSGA

[5] = Half life in simulated gastric fluid at 2 uM by LC-MS analysis; format: physicochemical
How it was run: (§1)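 Compounds were incubated in simulated gastric fluid for 1 h or simulated intestinal fluid for 4 h. Unchanged parent was quantified by LC-MS.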

[6] = Half life in simulated intestinal fluid at 2 uM by LC-MS analysis; format: physicochemical; how it was run: as §1
Cytochrome P450 2D6 = Cytochrome P450 2D6 (Homo sapiens, UniProt P10635); test: Inhibition of CYP2D6 in human liver microsomes assessed as dextromethorphan O-demethylation by LC-MS/MS analysis; format: ADME, Microsome
Chain of Cytochrome P450 2D6 (P10635 whole entry): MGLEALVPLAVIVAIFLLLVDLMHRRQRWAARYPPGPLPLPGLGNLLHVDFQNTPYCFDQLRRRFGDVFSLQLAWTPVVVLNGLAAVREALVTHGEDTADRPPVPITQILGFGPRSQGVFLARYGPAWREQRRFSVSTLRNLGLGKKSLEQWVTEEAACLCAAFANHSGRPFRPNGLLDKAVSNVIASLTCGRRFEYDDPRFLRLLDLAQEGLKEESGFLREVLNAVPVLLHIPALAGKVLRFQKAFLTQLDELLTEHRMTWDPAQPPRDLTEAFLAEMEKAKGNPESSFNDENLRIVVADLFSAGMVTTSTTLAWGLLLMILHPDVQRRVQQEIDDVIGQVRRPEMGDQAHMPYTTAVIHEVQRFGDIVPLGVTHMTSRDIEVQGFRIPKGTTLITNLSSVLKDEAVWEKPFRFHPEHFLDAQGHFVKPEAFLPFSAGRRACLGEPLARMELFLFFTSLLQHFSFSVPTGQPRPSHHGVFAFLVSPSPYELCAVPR

Cytochrome P450 2C9 = Cytochrome P450 2C9 (Homo sapiens, UniProt P11712); test: Inhibition of CYP2C9 in human liver microsomes assessed as diclofenac 4'-hydroxylation by LC-MS/MS analysis; format: ADME, Microsome
Chain of Cytochrome P450 2C9 (P11712 whole entry): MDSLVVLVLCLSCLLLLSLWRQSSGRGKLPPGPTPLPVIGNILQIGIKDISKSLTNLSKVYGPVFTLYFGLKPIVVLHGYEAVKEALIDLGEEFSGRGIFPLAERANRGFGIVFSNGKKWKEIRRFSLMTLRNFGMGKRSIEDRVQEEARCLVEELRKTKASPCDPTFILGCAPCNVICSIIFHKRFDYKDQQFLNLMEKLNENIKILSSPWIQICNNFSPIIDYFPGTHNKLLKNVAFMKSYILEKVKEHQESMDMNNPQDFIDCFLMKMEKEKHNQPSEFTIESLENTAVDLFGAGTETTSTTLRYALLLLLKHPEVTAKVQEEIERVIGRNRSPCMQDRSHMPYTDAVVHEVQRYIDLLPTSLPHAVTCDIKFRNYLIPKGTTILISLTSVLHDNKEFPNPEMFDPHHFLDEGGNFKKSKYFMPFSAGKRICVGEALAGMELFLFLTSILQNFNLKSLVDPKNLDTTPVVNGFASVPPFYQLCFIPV

[7] = Solubility of the compound in aqueous buffer at pH 4; format: physicochemical
How it was run: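 Compound was stirred in water, 60 mM citrate buffer pH 4 or 70 mM phosphate buffer pH 7 at 300 rpm, 25 °C, for 24 h. The mixture was filtered, and the filtrate concentration was measured by HPLC-UV at 250 nm against a calibration curve.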

[8] = n-octanol-KH2PO4-Na2HPO4 buffer partition coefficient, log D of the compound at pH 7.4 by shake flask method; format: physicochemical
[9] = target: T1, Prostaglandin G/H synthase 1 (Ovis aries) (UniProt P05979); test: […] at ovine COX-1 at 10 uM relative to control; set-up: scale not given: the % may be the effect or the level left
T1 sequence (whole entry): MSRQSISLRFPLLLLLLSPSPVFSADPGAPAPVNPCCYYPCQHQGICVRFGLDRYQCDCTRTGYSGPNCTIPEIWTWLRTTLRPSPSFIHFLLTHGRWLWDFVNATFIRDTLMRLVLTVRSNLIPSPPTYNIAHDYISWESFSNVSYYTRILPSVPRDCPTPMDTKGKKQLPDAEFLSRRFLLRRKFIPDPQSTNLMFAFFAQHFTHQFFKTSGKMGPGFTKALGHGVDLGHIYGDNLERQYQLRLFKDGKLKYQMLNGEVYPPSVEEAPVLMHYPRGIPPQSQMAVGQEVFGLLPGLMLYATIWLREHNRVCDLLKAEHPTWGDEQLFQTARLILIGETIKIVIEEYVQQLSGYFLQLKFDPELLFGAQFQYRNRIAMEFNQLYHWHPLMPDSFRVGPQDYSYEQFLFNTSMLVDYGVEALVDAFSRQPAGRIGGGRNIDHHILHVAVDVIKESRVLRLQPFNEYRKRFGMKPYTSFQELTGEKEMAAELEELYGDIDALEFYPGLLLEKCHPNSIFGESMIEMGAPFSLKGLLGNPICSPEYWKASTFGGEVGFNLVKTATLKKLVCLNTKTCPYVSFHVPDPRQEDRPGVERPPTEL
How it was run: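 Ovine COX-1 activity measured with a commercial kit, following the manufacturer's protocol. Compounds were tested in duplicate at 10 μM final concentration. Activity is expressed as inhibition relative to control.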

Homo sapiens = species: Homo sapiens; test: Selectivity factor, ratio of IC50 for recombinant human prostanoid DP1 receptor to IC50 for recombinant human CRTH2 receptor
How it was run: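 hDP₁ IC₅₀ came from competitive [³H]PGD₂ binding on CHO cells stably overexpressing recombinant hDP₁. hCRTh2 IC₅₀ came from [³H]PGD₂ (2.5 nM) displacement on membranes of HEK-293 cells stably expressing hCRTh2, incubated 90 min at room temperature, filtered and counted. f_Sel = IC₅₀(hDP₁)/IC₅₀(hCRTh2).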

[10] = target: T2, Prostaglandin D2 receptor (Homo sapiens, UniProt Q13258); test: Displacement of [3H]PGD2 from recombinant human prostanoid DP1 receptor expressed in CHO cells after 90 mins by scintillation counting analysis; format: cell-based
T2 sequence (Q13258 whole entry): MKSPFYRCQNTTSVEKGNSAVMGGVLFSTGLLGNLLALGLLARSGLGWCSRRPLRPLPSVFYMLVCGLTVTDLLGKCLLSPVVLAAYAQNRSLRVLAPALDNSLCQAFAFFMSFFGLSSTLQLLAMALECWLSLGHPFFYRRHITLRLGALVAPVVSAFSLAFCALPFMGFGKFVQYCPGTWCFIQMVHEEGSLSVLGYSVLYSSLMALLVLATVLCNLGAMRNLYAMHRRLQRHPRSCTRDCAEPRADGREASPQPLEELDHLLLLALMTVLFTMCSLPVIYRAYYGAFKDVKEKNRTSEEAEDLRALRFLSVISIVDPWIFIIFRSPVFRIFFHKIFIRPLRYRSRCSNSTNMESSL
How it was run: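 Competitive binding with CHO cells stably expressing high levels of recombinant hDP1, using [3H]PGD2 as ligand; IC50 reported.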

[11] = target: T3, Prostaglandin D2 receptor 2 (Homo sapiens, UniProt Q9Y5Y4); test: Antagonist activity at CRTH2 receptor in human eosinophils assessed as inhibition of PGD2-induced cell shape change incubated for 10 mins prior to PGD2 induction measured after 5 mins by FACS flow cytometric analysis in presence of human plasma
T3 sequence (Q9Y5Y4 whole entry): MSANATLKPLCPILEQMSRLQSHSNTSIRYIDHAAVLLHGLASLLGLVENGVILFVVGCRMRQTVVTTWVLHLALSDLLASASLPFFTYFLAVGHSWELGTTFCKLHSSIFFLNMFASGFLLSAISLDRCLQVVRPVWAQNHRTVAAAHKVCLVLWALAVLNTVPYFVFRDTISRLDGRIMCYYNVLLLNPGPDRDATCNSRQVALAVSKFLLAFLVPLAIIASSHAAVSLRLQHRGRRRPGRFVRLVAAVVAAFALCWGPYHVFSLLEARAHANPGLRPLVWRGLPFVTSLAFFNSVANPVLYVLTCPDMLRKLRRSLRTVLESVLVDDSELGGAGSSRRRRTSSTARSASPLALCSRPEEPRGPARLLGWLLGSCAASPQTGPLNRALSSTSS

Structure (SMILES): O=C(O)Cn1c2c(c3ccccc31)CN(C(=O)c1cccc3ccccc13)CC2
- hepatocyte CLint at 1 µM [1]: 1.5 µL/min/1e6 cells
- microsomal CLint at 1 µM [2]: 36 µL/min/mg
- half-life [3]: > 4 h
- microsomal CLint at 1 µM [4]: < 4 µL/min/mg
- IC50 (Cytochrome P450 3A4): > 50 µM
- half-life at 2 µM [5]: > 1 h
- half-life at 2 µM [6]: > 4 h
- IC50 (Cytochrome P450 2D6): > 50 µM
- IC50 (Cytochrome P450 2C9): 40 µM
- solubility [7]: 0.09 mg/mL (≈ 234 µM)
- logD [8]: 0.2
- Activity [9]: < 30%
- Ratio IC50 (Homo sapiens): 87
- IC50 [10]: 0.78 µM
- IC50 [11]: 1.12 µM
